Results from ChEMBL document CHEMBL4017489, “Design, Synthesis, and Evaluation of New Selective NM23-H2 Binders as c-MYC Transcription Inhibitors via Disruption of the NM23-H2/G-Quadruplex Interaction” (J Med Chem, 2017).
Activity calls are given as the source filed them. No cut-off for these calls is given here.

Experiments:
[1] = tested on: SiHa; experiment: Cell cycle arrest in human SiHa cells assessed as accumulation at G2/M phase at 2 uM after 24 hrs by propidium iodide staining based flow cytometry (reference value: 39 %); assay type: functional
In short: (§1)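 SiHa cells plated 24 h, treated at 2 μM for 3–48 h; fixed in ice-cold 70% ethanol overnight, RNase A 20 μg/mL 37 °C 30 min, PI-stained, flow cytometry at 488 nm; phase percentages quantified; at least three experiments.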

[2] = tested on: SiHa; experiment: Antitumor activity against human SiHa cells xenografted in BALB/C nude mouse assessed as tumor growth inhibition at 2.5 mg/kg, ip administered daily after 3 weeks relative to control; assay type: functional; details: 504 h, read-out: TGI
[3] = tested on: SiHa; experiment: Induction of apoptosis in human SiHa cells assessed as early apoptotic cells at 0.5 uM after 48 hrs by Annexin V-FITC/propidium iodide based flow cytometric analysis (reference value: 1.4 %); assay type: functional
[4] = tested on: SiHa; experiment: Antiproliferative activity against human SiHa cells after 48 hrs by MTT assay; assay type: functional, cell-based
[5] = tested on: SiHa; experiment: Cell cycle arrest in human SiHa cells assessed as accumulation at G2/M phase at 2 uM after 12 hrs by propidium iodide staining based flow cytometry (reference value: 39 %); assay type: functional; in short: as §1
[6] = tested on: SiHa; experiment: Cell cycle arrest in human SiHa cells assessed as accumulation at sub-G1 phase at 2 uM after 36 hrs by propidium iodide staining based flow cytometry relative to control; assay type: functional
In short: (§2)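 SiHa cells (2.0 × 10^5 per well) plated 24 h, then exposed to 2 μM compound or left untreated for 3, 6, 9, 12, 24, 36 or 48 h. Cells washed in PBS, fixed overnight in ice-cold 70% ethanol, treated with 20 μg/mL RNase A for 30 min at 37 °C, stained with PI, and read by flow cytometry at 488 nm. Phase percentages compared with untreated control; at least three experiments.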

[7] = tested on: SiHa; experiment: Induction of apoptosis in human SiHa cells assessed as necrotic cells at 2 uM after 48 hrs by Annexin V-FITC/propidium iodide based flow cytometric analysis (reference value: 0.3%); assay type: functional
[8] = tested on: Mus musculus; experiment: Toxicity in BALB/C nude mouse xenografted with human SiHa cells assessed as pain at 2.5 to 5 mg/kg, ip administered daily after 3 weeks; assay type: organism-based; details: in vivo, 504 h
In short: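 SiHa cells implanted in the right armpit of BALB/c nu/nu mice. At approximately 50 mm3, mice randomized (n = 8/group) to vehicle, compound 2.5 or 5.0 mg/kg, or doxorubicin 1.0 mg/kg, given ip daily for 3 weeks. Body weight and signs of pain, distress or discomfort monitored; tumors excised and weighed. Data given as mean ± SEM, t test against vehicle.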

[9] = tested on: SiHa; experiment: Antiproliferative activity against human SiHa cells harboring NM23-H2 siRNA up to 2 uM after 24 hrs by real-time cellular activity assay; assay type: functional, cell-based
In short: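 SiHa cells precultured 24 h, transfected with 30 nM NM23-H2 siRNA for 6 h, dosed up to 2 μM 24 h after siRNA; growth followed by impedance-based real-time cell analysis.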

[10] = tested on: SiHa; experiment: Antitumor activity against human SiHa cells xenografted in BALB/C nude mouse assessed as tumor weight at 2.5 mg/kg, ip administered daily after 3 weeks (reference value: 511.6 mg); assay type: functional
[11] = target: T1, Nucleoside diphosphate kinase B (Homo sapiens, UniProt P22392); experiment: Binding affinity to NM23-H2 (unknown origin) assessed as reduction in protein interaction with Pu22 c-myc G-quadruplex DNA after 1 hr by EMSA
[12] = tested on: SiHa; experiment: Cell cycle arrest in human SiHa cells assessed as accumulation at S phase at 2 uM after 36 hrs by propidium iodide staining based flow cytometry (reference value: 13 %); assay type: functional; in short: as §2
[13] = target: T1, Nucleoside diphosphate kinase B; experiment: Binding affinity to NM23-H2 in human SiHa cells assessed as decrease in NM23-H2 to c-myc G-quadruplex DNA interaction after 9 hrs by Chromatin immunoprecipitation assay; assay type: cell-based
In short: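 SiHa cells treated 9 h; chromatin immunoprecipitated overnight at 4 °C with anti-NM23-H2 (3 μg), rabbit IgG control; c-MYC promoter fragment PCR-amplified, gel bands normalized to input, untreated set 100%; three repeats.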

[14] = tested on: SiHa; experiment: Down regulation of cyclin D1 expression in human SiHa cells at 0.5 to 2 uM after 24 to 48 hrs by Western blot analysis; assay type: functional, cell-based
In short: (§3)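 SiHa cells (2.0 × 10^5) treated with compound at various concentrations for 24 or 48 h, then lysed at 4 °C. Protein measured by BCA; 30 μg run on 10% SDS-PAGE and transferred to nitrocellulose. Membranes blocked in 5% milk, probed with primary antibodies overnight at 4 °C, then HRP secondary for 2 h, and detected by chemiluminescence. Bands quantified by densitometry; at least three experiments.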

[15] = Antiproliferative activity against mouse primary mesangial cells at 0.5 to 2 uM up to 100 hrs by real-time cellular activity assay; assay type: cell-based; details: primary mesangial cell
In short: (§4)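 Impedance-based real-time cell analysis at 37 °C, 5% CO2: 100 μL of 20 000 cells/mL added over medium background, settled 20 min, dosed after 24 h; read every 2 min for 2 h, then every 15 min to end; three repeats.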

[16] = Binding affinity to biotin-labeled Pu22 c-myc G-quadruplex DNA (unknown origin) at 40 uM after 30 mins by SPR analysis
[17] = tested on: SiHa; experiment: Antiproliferative activity against human SiHa cells up to 100 hrs by real-time cellular activity assay; assay type: functional, cell-based; in short: as §4
[18] = tested on: SiHa; experiment: Cell cycle arrest in human SiHa cells assessed as accumulation at sub-G1 phase at 2 uM after 24 hrs by propidium iodide staining based flow cytometry relative to control; assay type: functional; in short: as §2
[19] = tested on: SiHa; experiment: Down regulation of CDK6 expression in human SiHa cells at 0.5 to 2 uM after 24 to 48 hrs by Western blot analysis; assay type: functional, cell-based; in short: as §3
[20] = tested on: SiHa; experiment: Cell cycle arrest in human SiHa cells assessed as accumulation at G0/G1 phase at 2 uM after 9 hrs by propidium iodide staining based flow cytometry (reference value: 48 %); assay type: functional; in short: as §1
[21] = Binding affinity to 5'-FAM/3'-TAMRA labeled Pu22 c-myc G-quadruplex DNA (unknown origin) assessed as increase in melting temperature at 1 uM by FRET assay
[22] = target: T1, Nucleoside diphosphate kinase B; experiment: Binding affinity to N-terminal NT-647-NHS labeled NM23-H2 (unknown origin) after 30 mins by MST analysis
In short: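 NM23-H2 N-terminally labeled with RED-NHS dye (20 μM protein, 30 min dark, RT), free dye removed; 200 nM labeled protein with compound from 500 μM, 16 twofold steps, 30 min RT in 50 mM Tris-HCl pH 7.4, 150 mM NaCl, 10 mM MgCl2, 0.05% Tween-20; KD at half-plateau.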

[23] = target: T1, Nucleoside diphosphate kinase B; experiment: Binding affinity to NM23-H2 (unknown origin) by SPR analysis
[24] = tested on: SiHa; experiment: Cell cycle arrest in human SiHa cells assessed as accumulation at sub-G1 phase at 2 uM after 48 hrs by propidium iodide staining based flow cytometry relative to control; assay type: functional; in short: as §2
[25] = tested on: SiHa; experiment: Cell cycle arrest in human SiHa cells assessed as accumulation at G2/M phase at 2 uM after 48 hrs by propidium iodide staining based flow cytometry (reference value: 39 %); assay type: functional; in short: as §2
[26] = tested on: SiHa; experiment: Cell cycle arrest in human SiHa cells assessed as accumulation at S phase at 2 uM after 48 hrs by propidium iodide staining based flow cytometry (reference value: 13 %); assay type: functional; in short: as §2

T1 sequence (P22392 whole entry): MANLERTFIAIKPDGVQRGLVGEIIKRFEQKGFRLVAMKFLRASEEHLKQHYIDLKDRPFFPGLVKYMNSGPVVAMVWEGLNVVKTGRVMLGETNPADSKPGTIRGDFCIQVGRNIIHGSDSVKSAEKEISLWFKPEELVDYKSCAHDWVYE

## CN(C)CCCNc1cc2nc3n(c(=O)c2cc1F)CC/C3=C\c1ccc(OCc2ccccc2)cc1O
[1]
  Activity: 8%
[2]
  inhibition in vivo at 2.5 mg/kg: 48%
[3]
  Activity: 11.8%
[4]
  IC50: 1780 nM
[5]
  Activity: 27%
[6]
  Activity: 99%
[7]
  Activity: 2.2%
[8]
  Activity: Non-Toxic
[9]
  Activity: inactive
[10]
  Activity: 265.9 mg
[11]
  Activity: Dose-dependent effect
[12]
  Activity: 0%
[13]
  Activity: Dose-dependent effect
[14]
  Activity: Active
[15]
  Activity: Non-Toxic
[16]
  Activity: inactive
[17]
  Activity: Dose-dependent effect
[18]
  Activity: 64%
[19]
  Activity: Active
[20]
  Activity: 67%
[21]
  Activity: inactive
[22]
  Kd: 2000 nM
[23]
  Kd: 3100 nM
[24]
  Activity: 100%
[25]
  Activity: 0%
[26]
  Activity: 0%
